Laboratory results reported in ChEMBL document CHEMBL1123507, “Antipicornavirus activity of substituted phenoxybenzenes and phenoxypyridines” (J Med Chem, 1986).
Values after ≈ are worked out from the molar mass of the structure shown.

Assays:
Coxsackievirus [1] = assay: Lowest concentration to reduce viral effect by 50% or more against coxsackie virus A21; assay type: functional
How it was run: (§1)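 HeLa monolayers were seeded at (1.0-1.3) × 10^5 cells/well, grown 24 h at 36 °C in 5% CO2 to 60–75% cover, then refed with maintenance medium (1-2% heat-inactivated FCS) containing two-fold serial compound dilutions made from a 200 μg/mL stock in Me2SO/medium, with final Me2SO ≤0.1%. Cells were challenged with 10-100 TCID50 virus, and CPE was read microscopically at 48 and 72 h. MIC50 was the lowest concentration giving ≥50% CPE reduction versus virus control. Cytotoxicity was the lowest concentration causing cell death, a growth change or a morphology change in uninfected cultures.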

Enterovirus [2] = assay: Lowest concentration to reduce viral effect by 50% or more against Rhinovirus (RV)-2; assay type: functional; how it was run: as §1
HeLa = assay: Cytotoxicity concentration in HeLa cells; assay type: cell-based; conditions: human; how it was run: as §1
Enterovirus [3] = assay: Lowest concentration to reduce viral effect by 50% or more against Rhinovirus (RV)-1A; assay type: functional; how it was run: as §1
Enterovirus [4] = assay: Ratio of the MIC50 of 6-(4-Nitro-phenoxy)-nicotinonitrile compared to compound obtained in the same test for Rhinovirus (RV)-1A; assay type: functional
How it was run: (§2)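 Relative activity was calculated as the MIC50 of the positive control 5-cyano-2-(4-nitrophenoxy)pyridine divided by the MIC50 of the test compound. Both were measured in parallel in the same HeLa CPE test (48/72 h microscopic reading) against RV-1A, RV-2 or coxsackievirus A21.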

Enterovirus [5] = assay: Ratio of the MIC50 of 6-(4-Nitro-phenoxy)-nicotinonitrile compared to compound obtained in the same test for Rhinovirus (RV)-2; assay type: functional; how it was run: as §2
Coxsackievirus [6] = assay: Ratio of the MIC50 of 6-(4-Nitro-phenoxy)-nicotinonitrile compared to compound obtained in the same test for coxsackie A21; assay type: functional; how it was run: as §2

Row | SMILES | MIC50 (Coxsackievirus [1]) [µM] | MIC50 (Enterovirus [2]) [µM] | Toxicity (HeLa) [µM] | MIC50 (Enterovirus [3]) [µM] | Relative activity (Enterovirus [4]) | Relative activity (Enterovirus [5]) | Relative activity (Coxsackievirus [6])
1 | CS(=O)(=O)c1cccnc1Oc1ccc(Cl)c(Cl)c1 | 157 (≈ 50 µg/mL) | 157 (≈ 50 µg/mL) | 157 | 79 (≈ 25.1 µg/mL) |  |  | 
2 | C[S+]([O-])c1ccc(Oc2ccc(Cl)c(Cl)c2)nc1 (stereo not given) | 83 (≈ 25.1 µg/mL) | 4 (≈ 1.21 µg/mL) | 83 | 2 (≈ 0.604 µg/mL) | 6.5 | 3.3 | 
3 | COc1ccccc1Oc1ccc([N+](=O)[O-])cc1C#N | 18.5 (≈ 5 µg/mL) | 9.2 (≈ 2.49 µg/mL) | 18.5 | 9.2 (≈ 2.49 µg/mL) |  |  | 
4 | O=S(=O)(O)c1ccc(Oc2ccc(Cl)c(Cl)c2)nc1 | 312 (≈ 99.9 µg/mL) | > 312 | 312 | 20 (≈ 6.4 µg/mL) | 1.3 |  | 
5 | O=S(=O)(c1ccccc1)c1ccc(Oc2ccc(Cl)c(Cl)c2)cc1 | 1.6 (≈ 0.607 µg/mL) | 1.6 (≈ 0.607 µg/mL) | 3.3 | 1.6 (≈ 0.607 µg/mL) |  |  | 
6 | N#Cc1cc(Cl)ccc1Oc1ccc(Cl)c(Cl)c1 | 1 (≈ 0.299 µg/mL) | > 334 | > 334 | > 334 |  |  | 5.2
7 | CC(=O)c1ccc(Oc2ccc(S(C)(=O)=O)cc2)cc1 | 17.2 (≈ 4.99 µg/mL) | 8.6 (≈ 2.5 µg/mL) | 172 | 86.2 (≈ 25 µg/mL) |  | 3 | 0.769
8 | CS(=O)(=O)c1ccc(Oc2ccc([N+](=O)[O-])cc2C#N)cc1 | 2 (≈ 0.637 µg/mL) | 39.3 (≈ 12.5 µg/mL) | > 314 | > 314 |  | 1.3 | 2.6
9 | CC(=O)c1ccc(Oc2ccc(Cl)c(Cl)c2)cc1 |  | 2.2 (≈ 0.619 µg/mL) | 49 | 2.2 (≈ 0.619 µg/mL) | 11.8 | 11.8 | 
10 | N#Cc1cc(Oc2ccc(Cl)c(Cl)c2)ccc1[N+](=O)[O-] | 16.2 (≈ 5.01 µg/mL) | 16.2 (≈ 5.01 µg/mL) | 162 |  |  | 1.2 | 1.2
11 | Cc1cc(Oc2ccc(Cl)c(Cl)c2)ccc1S(C)(=O)=O | > 151 |  | > 151 | 15.7 (≈ 5.2 µg/mL) | 1.7 | 1.4 | 
12 | N#Cc1cc([N+](=O)[O-])ccc1Oc1ccccc1C(F)(F)F | 32 (≈ 9.86 µg/mL) | 3.9 (≈ 1.2 µg/mL) | 32 | > 324 |  | 3.3 | 
13 | N#Cc1cc([N+](=O)[O-])ccc1Oc1ccc(C(=O)c2ccccc2)cc1 | 36.3 (≈ 12.5 µg/mL) | > 291 | > 291 | > 291 |  |  | 1.4
14 | N#Cc1cccc(Oc2ccc(Cl)c(Cl)c2)n1 | 23.5 (≈ 6.23 µg/mL) | > 378 | 378 | 94 (≈ 24.9 µg/mL) | 0.28 |  | 0.91
15 | CS(=O)(=O)c1ccc(Oc2ccc(C#N)cc2)cc1 | 11.4 (≈ 3.12 µg/mL) | 45.8 (≈ 12.5 µg/mL) | 183 |  |  | 0.56 | 2.3
16 | CS(=O)(=O)c1ccnc(Oc2ccc(Cl)c(Cl)c2)c1 | 5 (≈ 1.59 µg/mL) | 79 (≈ 25.1 µg/mL) | 157 | 79 (≈ 25.1 µg/mL) |  |  | 10.4
17 | CC(=O)c1ccc(Oc2ccc(C#N)cn2)cc1 | 53 (≈ 12.6 µg/mL) |  | 420 | 210 (≈ 50 µg/mL) |  |  | 0.02
18 | COc1ccc(Oc2ccc([N+](=O)[O-])cc2C#N)cc1OC | 10.3 (≈ 3.09 µg/mL) | 20.7 (≈ 6.22 µg/mL) | > 167 | > 167 |  | 0.63 | 1.3

Row | SMILES | MIC50 (Coxsackievirus [1]) [µM] | MIC50 (Enterovirus [2]) [µM] | Toxicity (HeLa) [µM] | MIC50 (Enterovirus [3]) [µM] | Relative activity (Enterovirus [4]) | Relative activity (Enterovirus [5]) | Relative activity (Coxsackievirus [6])
19 | N#Cc1ccc(Oc2ccc(Cl)c(Cl)c2)c(C#N)c1 | 10.7 (≈ 3.09 µg/mL) | 10.7 (≈ 3.09 µg/mL) | > 173 | > 173 |  | 2.4 | 3.1
20 | N#Cc1cc(N)ccc1Oc1ccc(Cl)c(Cl)c1 | 2.2 (≈ 0.614 µg/mL) | 9 (≈ 2.51 µg/mL) | 9 | 4.5 (≈ 1.26 µg/mL) |  |  | 11.8
21 | CS(=O)(=O)c1ccc(Oc2ccc(Cl)c(Cl)c2)c(N)c1 | 18.7 (≈ 6.21 µg/mL) | 18.7 (≈ 6.21 µg/mL) | 19 | 15 (≈ 4.98 µg/mL) |  |  | 
22 | CS(=O)(=O)c1ccc(Oc2ccc(O)cc2)cc1 | > 189 | 94.7 (≈ 25 µg/mL) | 95 | 94.7 (≈ 25 µg/mL) |  |  | 
23 | CS(=O)(=O)c1ccc(Oc2ccc(Cl)c(Cl)c2)c([N+](=O)[O-])c1 | > 267 | 16.7 (≈ 6.05 µg/mL) | > 267 | > 267 |  | 3.1 | 
24 | N#Cc1ccc(Oc2ccc(F)cc2)nc1 | 69 (≈ 14.8 µg/mL) |  | 250 | 34 (≈ 7.28 µg/mL) | 3.3 |  | 1.7
25 | Nc1ccc(Oc2ccc(Cl)c(Cl)c2)nc1 | 98 (≈ 25 µg/mL) |  | 88 | 5 (≈ 1.28 µg/mL) | 4.1 |  | 
26 | O=[N+]([O-])c1ccc(Oc2ccc(Cl)c(Cl)c2)c([N+](=O)[O-])c1 | 19 (≈ 6.25 µg/mL) | > 304 | 19 | > 304 |  |  | 
27 | CS(=O)(=O)c1ccc(Oc2ccc(C(=O)c3ccccc3)cc2)cc1 | 0.88 (≈ 0.31 µg/mL) | 142 (≈ 50 µg/mL) | > 284 | > 284 |  |  | 5.9
28 | O=S(=O)(c1ccc(Oc2ccc(Cl)c(Cl)c2)cc1)C(F)(F)F |  | 16.8 (≈ 6.24 µg/mL) | > 135 | 33.7 (≈ 12.5 µg/mL) | 0.39 | 1.5 | 
29 | N#Cc1ccccc1Oc1ccc(Cl)c(Cl)c1 | 23.7 (≈ 6.26 µg/mL) | > 379 | 379 | > 379 |  |  | 1.1
30 | CSc1ccc(Oc2ccc([N+](=O)[O-])cc2C#N)cc1 | 0.87 (≈ 0.249 µg/mL) | 21.8 (≈ 6.24 µg/mL) | 350 | > 350 |  | 2.4 | 6
31 | CS(=O)(=O)c1ccc(Oc2cccc(Cl)c2)cc1 | 22.1 (≈ 6.25 µg/mL) | 22.1 (≈ 6.25 µg/mL) | 88 |  |  | 1.2 | 0.59
32 | N#Cc1ccc(Oc2ccccc2)nc1 | 64 (≈ 12.6 µg/mL) |  | 676 | 64 (≈ 12.6 µg/mL) | 0.4 |  | 0.81
33 | Clc1ccc(Oc2ccc(Cl)c(Cl)c2)cc1 | 9.1 (≈ 2.49 µg/mL) | 45.6 (≈ 12.5 µg/mL) | 91 | 22.8 (≈ 6.24 µg/mL) | 2.3 |  | 1.4
34 | CS(=O)(=O)c1ccc(Oc2ccccc2Cl)cc1 | 11 (≈ 3.11 µg/mL) | 44.2 (≈ 12.5 µg/mL) | 88 | 88 (≈ 24.9 µg/mL) |  |  | 1.2
35 | CS(=O)(=O)c1ccc(Oc2ccc(Cl)c(Cl)c2)c(C#N)c1 | > 292 | 18.3 (≈ 6.26 µg/mL) | 292 | > 292 |  | 2.8 | 
